Laboratory results taken from ChEMBL document CHEMBL3108707, “Design, synthesis and structure-activity relationships of some novel, highly potent anti-invasive (E)- and (Z)-stilbenes” (2013).
Active and inactive are the calls of the source. No cut-off for these calls is given here.

Legend:
MCF7/6 [1] = assay: Antiinvasive activity against human MCF7/6 cells assessed as decrease in occupying outer fibroblast-like and myoblast cell layers at 10 umol/L after 8 days by hematoxylin and eosin staining assay; type: functional, cell-based
Method in brief: (§1)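 Precultured heart fragments from 9-day-old chick embryos (0.4 mm diameter) were paired with MCF-7/6 aggregates (0.2 mm). Pairs sat overnight at 37 °C on semi-solid agar, then spun 8 days in suspension (37 °C, 120 rpm, 10% CO₂) with compound added in DMSO. Runs were usually in duplicate; 10 µmol/L often single. 7 µm sections were scored histologically for invasion grade 0–IV, with alternate sections stained with 5D10 antibody.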

MCF7/6 [2] = assay: Antiinvasive activity against human MCF7/6 cells assessed as decrease in occupying outer fibroblast-like and myoblast cell layers at 0.01 umol/L after 8 days by hematoxylin and eosin staining assay; type: functional, cell-based; method in brief: as §1
MCF7/6 [3] = assay: Antiinvasive activity against human MCF7/6 cells assessed as decrease in occupying outer fibroblast-like and myoblast cell layers at 0.1 umol/L after 8 days by hematoxylin and eosin staining assay; type: functional, cell-based; method in brief: as §1
[4] = Antiinvasive activity against human MCF7/6 cells assessed as minimum log concentration required to show activity after 8 days by hematoxylin and eosin staining-based chick heart invasion assay; type: functional; set-up: unit: log(µmol/L)
Method in brief: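 Confronting cultures were set up as chick heart fragments (9-day embryos) plus MCF-7/6 aggregates, 8 days at 37 °C. Compound was dosed in DMSO at 10, 1, 0.1 and 0.01 µmol/L, in duplicate, and grades were scored histologically. c_min is the lowest concentration where both repeats gave grade I or II; inconclusive cases were repeated. A single active repeat counted if all repeats at 10-fold higher were active. The value is reported as log c_min.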

MCF7/6 [5] = assay: Antiinvasive activity against human MCF7/6 cells assessed as occupying less than half of original amount of heart tissue at 0.1 umol/L after 8 days by hematoxylin and eosin staining assay; type: functional, cell-based; method in brief: as §1
MCF7/6 [6] = assay: Antiinvasive activity against human MCF7/6 cells assessed as decrease in occupying outer fibroblast-like and myoblast cell layers at 1 umol/L after 8 days by hematoxylin and eosin staining assay; type: functional, cell-based; method in brief: as §1
MCF7/6 [7] = assay: Antiinvasive activity against human MCF7/6 cells assessed as precultured chick heart tissue fragment attachment without occupying heart tissue and outermost fibroblastic cell layers at 1 umol/L after 8 days by hematoxylin and eosin staining assay; type: functional, cell-based; method in brief: as §1
MCF7/6 [8] = assay: Antiinvasive activity against human MCF7/6 cells assessed as occupying more than half of original amount of chick precultured heart tissue fragment at 10 umol/L after 8 days by hematoxylin and eosin staining assay; type: functional, cell-based; method in brief: as §1
MCF7/6 [9] = assay: Antiinvasive activity against human MCF7/6 cells assessed as chick precultured heart tissue fragment attachment without occupying heart tissue and outermost fibroblastic cell layer at 0.1 umol/L after 8 days by hematoxylin and eosin staining assay; type: functional, cell-based; method in brief: as §1
MCF7/6 [10] = assay: Antiinvasive activity against human MCF7/6 cells assessed as occupying less than half of original amount of heart tissue at 1 umol/L after 8 days by hematoxylin and eosin staining assay; type: functional, cell-based; method in brief: as §1
MCF7/6 [11] = assay: Antiinvasive activity against human MCF7/6 cells assessed as precultured chick heart tissue fragment attachment without occupying heart tissue and outermost fibroblastic cell layer at 10 umol/L after 8 days by hematoxylin and eosin staining assay; type: functional, cell-based; method in brief: as §1
MCF7/6 [12] = assay: Antiinvasive activity against human MCF7/6 cells assessed as occupying less than half of original amount of chick precultured heart tissue fragment at 10 umol/L after 8 days by hematoxylin and eosin staining assay; type: functional, cell-based; method in brief: as §1

Fc1ccc(/C=C/c2ccc(F)cc2)cc1
Activity (MCF7/6 [1]): Active | Activity (MCF7/6 [2]): Active | Activity (MCF7/6 [3]): Active | logMEC [4]: -2

COc1cc(/C=C/c2ccc(F)cc2)cc(OC)c1OC
Activity (MCF7/6 [1]): Active | logMEC [4]: 0 | Activity (MCF7/6 [5]): inactive

COc1cc(/C=C\c2ccccc2)cc(OC)c1OC
Activity (MCF7/6 [1]): Active | Activity (MCF7/6 [2]): Active | Activity (MCF7/6 [6]): Active | Activity (MCF7/6 [3]): Active | logMEC [4]: -2 | Activity (MCF7/6 [7]): Active

COc1ccc(/C=C/c2ccc(F)cc2)cc1
Activity (MCF7/6 [1]): Active | Activity (MCF7/6 [2]): Active | Activity (MCF7/6 [3]): Active | logMEC [4]: -2

Fc1ccc(/C=C/c2ccccc2)cc1
Activity (MCF7/6 [6]): Active | Activity (MCF7/6 [5]): inactive

COc1ccc(/C=C/c2ccccc2)cc1
Activity (MCF7/6 [8]): inactive | Activity (MCF7/6 [3]): Active | Activity (MCF7/6 [9]): Active | logMEC [4]: -1

COc1cc(/C=C\c2ccc(F)cc2)cc(OC)c1OC
logMEC [4]: 1 | Activity (MCF7/6 [10]): inactive | Activity (MCF7/6 [11]): Active | Activity (MCF7/6 [5]): inactive

C(=C\c1ccccc1)/c1ccccc1
Activity (MCF7/6 [6]): Active | Activity (MCF7/6 [3]): Active | Activity (MCF7/6 [12]): inactive | logMEC [4]: -1 | Activity (MCF7/6 [7]): Active

Fc1ccc(/C=C\c2ccccc2)cc1
Activity (MCF7/6 [2]): Active | logMEC [4]: -2

COc1cc(/C=C/c2ccccc2)cc(OC)c1OC
Activity (MCF7/6 [1]): Active | logMEC [4]: -1
